In ChEMBL document CHEMBL5653621, “Freezing the Bioactive Conformation to Boost Potency: The Identification of BAY 85-8501, a Selective and Potent Inhibitor of Human Neutrophil Elastase for Pulmonary Diseases” (ChemMedChem, 2015):

Biological target: T1, Kallikrein-12 (Homo sapiens, UniProt Q9UKR0)
T1 sequence (Q9UKR0 whole entry): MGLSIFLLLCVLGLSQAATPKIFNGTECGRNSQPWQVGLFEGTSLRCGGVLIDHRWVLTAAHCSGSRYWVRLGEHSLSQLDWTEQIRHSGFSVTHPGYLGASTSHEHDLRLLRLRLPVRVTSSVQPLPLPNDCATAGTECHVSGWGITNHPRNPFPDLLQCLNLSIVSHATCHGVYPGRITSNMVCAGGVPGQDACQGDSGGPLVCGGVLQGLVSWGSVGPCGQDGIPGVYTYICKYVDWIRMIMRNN
Assay: Inhibition of kallikrein-12 (unknown origin)
Conditions: not given

SMILES | IC50
CC(=O)C1=C(C)N(c2cccc(C(F)(F)F)c2)C(=O)N[C@@H]1c1ccc(C#N)nc1 [BAY-678] | > 30 µM

Biological target: Coagulation factor IX (Homo sapiens, UniProt P00740)
Assay: Inhibition of FIXa (unknown origin)
Conditions: not given

Chain of Coagulation factor IX (P00740 47-191 limits assumed): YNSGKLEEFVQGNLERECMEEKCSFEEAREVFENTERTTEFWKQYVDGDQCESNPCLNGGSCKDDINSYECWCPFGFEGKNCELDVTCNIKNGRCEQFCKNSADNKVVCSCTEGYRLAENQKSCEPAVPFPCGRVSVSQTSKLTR
Chain of Coagulation factor IX (P00740 227-461 limits assumed): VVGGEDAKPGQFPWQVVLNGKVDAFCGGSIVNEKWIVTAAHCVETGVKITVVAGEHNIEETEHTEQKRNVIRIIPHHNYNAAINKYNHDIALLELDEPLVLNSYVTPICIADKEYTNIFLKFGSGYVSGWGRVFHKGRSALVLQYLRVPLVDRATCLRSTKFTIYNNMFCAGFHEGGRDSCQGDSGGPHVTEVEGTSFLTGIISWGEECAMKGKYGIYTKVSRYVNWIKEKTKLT

SMILES | IC50
CC(=O)C1=C(C)N(c2cccc(C(F)(F)F)c2)C(=O)N[C@@H]1c1ccc(C#N)nc1 [BAY-678] | > 30 µM

Biological target: Kallikrein-4 (Homo sapiens, UniProt Q9Y5K2)
Assay: Inhibition of kallikrein-4 (unknown origin)
Conditions: not given

Chain of Kallikrein-4 (Q9Y5K2 whole entry): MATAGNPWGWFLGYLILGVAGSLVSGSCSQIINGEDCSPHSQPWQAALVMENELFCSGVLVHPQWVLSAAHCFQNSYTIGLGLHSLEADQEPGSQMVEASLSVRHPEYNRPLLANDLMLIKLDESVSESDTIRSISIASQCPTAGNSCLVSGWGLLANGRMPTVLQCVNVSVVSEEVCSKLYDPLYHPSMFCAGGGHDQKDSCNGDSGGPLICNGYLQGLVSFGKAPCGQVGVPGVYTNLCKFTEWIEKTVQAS

SMILES | IC50
CC(=O)C1=C(C)N(c2cccc(C(F)(F)F)c2)C(=O)N[C@@H]1c1ccc(C#N)nc1 [BAY-678] | > 30 µM

Test system: not listed separately
Assay: Apparent volume of distribution at steady state in rat at 0.3 mg/kg, po administered via gavage or 0.84 mg/kg, iv administered via infusion for 0.25 to 2 hrs by LC-MS/MS analysis
Format: ADME, organism-based
Conditions: in vivo

SMILES | Vdss(app)
CC(=O)C1=C(C)N(c2cccc(C(F)(F)F)c2)C(=O)N[C@@H]1c1ccc(C#N)nc1 [BAY-678] | 3.9 L/kg

Test system: not listed separately
Assay: Metabolic stability in rat hepatocytes assessed as maximum bioavailability at <=[…] uM incubated for 90 mins by LC-MS/MS analysis
Format: ADME, organism-based, Hepatocyte
Conditions: read-out: Fmax

SMILES | Fh at […], 1 µM
CC(=O)C1=C(C)N(c2cccc(C(F)(F)F)c2)C(=O)N[C@@H]1c1ccc(C#N)nc1 [BAY-678] | 57%

Biological target: T2, Cathepsin G (Homo sapiens, UniProt P08311)
T2 sequence (P08311 whole entry): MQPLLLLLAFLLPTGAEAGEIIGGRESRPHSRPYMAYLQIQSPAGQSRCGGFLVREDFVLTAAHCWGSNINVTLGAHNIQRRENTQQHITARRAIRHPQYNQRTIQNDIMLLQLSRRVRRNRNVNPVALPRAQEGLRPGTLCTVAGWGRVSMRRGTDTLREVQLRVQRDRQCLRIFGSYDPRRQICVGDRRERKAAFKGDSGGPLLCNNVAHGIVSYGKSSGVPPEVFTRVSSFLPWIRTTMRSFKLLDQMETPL
Assay: Inhibition of cathepsin G (unknown origin)
Conditions: not given

SMILES | IC50
CC(=O)C1=C(C)N(c2cccc(C(F)(F)F)c2)C(=O)N[C@@H]1c1ccc(C#N)nc1 [BAY-678] | > 30 µM

Biological target: Plasma kallikrein (Homo sapiens, UniProt P03952)
Assay: Inhibition of kallikrein-B1 (unknown origin)
Conditions: not given

Chain of Plasma kallikrein (P03952 20-390 limits assumed): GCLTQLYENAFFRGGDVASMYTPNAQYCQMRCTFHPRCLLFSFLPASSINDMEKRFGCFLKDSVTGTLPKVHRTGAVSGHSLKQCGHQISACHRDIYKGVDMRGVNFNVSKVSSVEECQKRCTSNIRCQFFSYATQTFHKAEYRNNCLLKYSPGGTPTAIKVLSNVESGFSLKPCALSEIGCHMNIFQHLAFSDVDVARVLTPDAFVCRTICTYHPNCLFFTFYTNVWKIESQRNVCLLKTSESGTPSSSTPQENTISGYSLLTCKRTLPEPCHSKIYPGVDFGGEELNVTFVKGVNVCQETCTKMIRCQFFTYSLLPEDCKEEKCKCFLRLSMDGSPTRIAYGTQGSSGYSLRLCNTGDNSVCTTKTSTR
Chain of Plasma kallikrein (P03952 391-638 limits assumed): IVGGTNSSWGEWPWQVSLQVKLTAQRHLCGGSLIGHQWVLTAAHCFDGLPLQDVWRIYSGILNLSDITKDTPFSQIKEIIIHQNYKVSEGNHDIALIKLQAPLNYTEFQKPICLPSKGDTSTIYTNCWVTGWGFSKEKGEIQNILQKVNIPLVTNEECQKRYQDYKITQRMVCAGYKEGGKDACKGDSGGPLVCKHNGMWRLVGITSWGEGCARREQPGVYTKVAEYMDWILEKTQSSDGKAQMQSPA

SMILES | IC50
CC(=O)C1=C(C)N(c2cccc(C(F)(F)F)c2)C(=O)N[C@@H]1c1ccc(C#N)nc1 [BAY-678] | > 30 µM

Biological target: Dipeptidyl peptidase 2 (Homo sapiens, UniProt Q9UHL4)
Assay: Inhibition of DPP2 (unknown origin)
Conditions: not given

SMILES | IC50
CC(=O)C1=C(C)N(c2cccc(C(F)(F)F)c2)C(=O)N[C@@H]1c1ccc(C#N)nc1 [BAY-678] | > 30 µM

Biological target: Cytochrome P450 3A4 (Homo sapiens, UniProt P08684)
Assay: Inhibition of CYP3A4 in human pooled liver microsomes using midazolam as substrate measured after 10 to 20 mins by LC-MS/MS analysis
Conditions: not given

Chain of Cytochrome P450 3A4 (P08684 whole entry): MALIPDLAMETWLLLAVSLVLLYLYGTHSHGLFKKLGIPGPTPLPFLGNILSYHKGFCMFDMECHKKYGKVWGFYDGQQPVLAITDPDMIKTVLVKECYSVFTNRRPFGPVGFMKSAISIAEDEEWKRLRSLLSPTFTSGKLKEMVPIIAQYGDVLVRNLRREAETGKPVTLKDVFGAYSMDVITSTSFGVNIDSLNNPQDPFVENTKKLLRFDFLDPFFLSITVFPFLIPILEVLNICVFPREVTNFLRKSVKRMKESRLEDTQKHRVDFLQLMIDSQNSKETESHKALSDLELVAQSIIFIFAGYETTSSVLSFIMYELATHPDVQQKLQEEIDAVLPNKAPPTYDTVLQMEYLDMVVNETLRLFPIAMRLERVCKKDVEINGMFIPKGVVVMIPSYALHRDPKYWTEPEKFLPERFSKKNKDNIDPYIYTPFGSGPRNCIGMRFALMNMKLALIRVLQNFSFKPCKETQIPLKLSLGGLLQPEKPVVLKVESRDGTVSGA

SMILES | IC50
CC(=O)C1=C(C)N(c2cccc(C(F)(F)F)c2)C(=O)N[C@@H]1c1ccc(C#N)nc1 [BAY-678] | > 50 µM

Biological target: T3, Coagulation factor VII (Homo sapiens, UniProt P08709)
T3 sequence (P08709 whole entry): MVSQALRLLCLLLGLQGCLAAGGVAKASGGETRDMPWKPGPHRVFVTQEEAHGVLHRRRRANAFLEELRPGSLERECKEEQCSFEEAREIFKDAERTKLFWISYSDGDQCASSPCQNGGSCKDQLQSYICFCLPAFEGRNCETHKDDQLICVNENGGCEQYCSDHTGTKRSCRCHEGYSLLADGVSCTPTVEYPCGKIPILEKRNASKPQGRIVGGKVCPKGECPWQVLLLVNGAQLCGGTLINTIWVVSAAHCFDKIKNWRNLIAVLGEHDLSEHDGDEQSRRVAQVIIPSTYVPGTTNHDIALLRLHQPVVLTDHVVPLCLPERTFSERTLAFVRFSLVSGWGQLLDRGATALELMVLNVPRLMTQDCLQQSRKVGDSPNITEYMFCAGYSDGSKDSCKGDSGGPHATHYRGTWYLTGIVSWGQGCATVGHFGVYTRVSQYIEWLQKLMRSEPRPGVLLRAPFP
Assay: Inhibition of FVIIa (unknown origin)
Conditions: not given

SMILES | IC50
CC(=O)C1=C(C)N(c2cccc(C(F)(F)F)c2)C(=O)N[C@@H]1c1ccc(C#N)nc1 [BAY-678] | > 30 µM

Test system: not listed separately
Assay: Half life in rat at 0.3 mg/kg, po administered via gavage or 0.84 mg/kg, iv administered via infusion for 0.25 to 2 hrs by LC-MS/MS analysis
Format: ADME, organism-based
Conditions: in vivo

SMILES | t1/2
CC(=O)C1=C(C)N(c2cccc(C(F)(F)F)c2)C(=O)N[C@@H]1c1ccc(C#N)nc1 [BAY-678] | 1.3 h

Biological target: Kallikrein-1 (Homo sapiens, UniProt P06870)
Assay: Inhibition of kallikrein-1 (unknown origin)
Conditions: not given

Chain of Kallikrein-1 (P06870 whole entry): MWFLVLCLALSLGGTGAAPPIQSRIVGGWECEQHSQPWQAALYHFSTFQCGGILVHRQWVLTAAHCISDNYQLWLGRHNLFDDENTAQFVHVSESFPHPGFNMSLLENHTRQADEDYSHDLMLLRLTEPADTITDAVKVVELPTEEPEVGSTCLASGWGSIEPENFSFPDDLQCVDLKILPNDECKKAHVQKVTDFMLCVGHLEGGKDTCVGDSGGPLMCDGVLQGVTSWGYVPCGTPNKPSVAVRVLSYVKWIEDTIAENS

SMILES | IC50
CC(=O)C1=C(C)N(c2cccc(C(F)(F)F)c2)C(=O)N[C@@H]1c1ccc(C#N)nc1 [BAY-678] | > 30 µM

Biological target: Trypsin (Homo sapiens, UniProt P07477+P07478+P35030)
Assay: Inhibition of trypsin (unknown origin)
Format: protein assay
Conditions: not given

SMILES | IC50
CC(=O)C1=C(C)N(c2cccc(C(F)(F)F)c2)C(=O)N[C@@H]1c1ccc(C#N)nc1 [BAY-678] | > 30 µM

Biological target: Cytochrome P450 2C9 (Homo sapiens, UniProt P11712)
Assay: Inhibition of CYP2C9 in human pooled liver microsomes using diclofenac as substrate measured after 10 to 20 mins by LC-MS/MS analysis
Format: ADME, Microsome
Conditions: not given
How it was run: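 Pooled human liver microsomes were preincubated at 37°C for 10–20 min. […] Acetonitrile with internal standard stopped the reaction. Metabolite was measured by LC-MS/MS against a no-inhibitor reference, and IC50 was calculated.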

Chain of Cytochrome P450 2C9 (P11712 whole entry): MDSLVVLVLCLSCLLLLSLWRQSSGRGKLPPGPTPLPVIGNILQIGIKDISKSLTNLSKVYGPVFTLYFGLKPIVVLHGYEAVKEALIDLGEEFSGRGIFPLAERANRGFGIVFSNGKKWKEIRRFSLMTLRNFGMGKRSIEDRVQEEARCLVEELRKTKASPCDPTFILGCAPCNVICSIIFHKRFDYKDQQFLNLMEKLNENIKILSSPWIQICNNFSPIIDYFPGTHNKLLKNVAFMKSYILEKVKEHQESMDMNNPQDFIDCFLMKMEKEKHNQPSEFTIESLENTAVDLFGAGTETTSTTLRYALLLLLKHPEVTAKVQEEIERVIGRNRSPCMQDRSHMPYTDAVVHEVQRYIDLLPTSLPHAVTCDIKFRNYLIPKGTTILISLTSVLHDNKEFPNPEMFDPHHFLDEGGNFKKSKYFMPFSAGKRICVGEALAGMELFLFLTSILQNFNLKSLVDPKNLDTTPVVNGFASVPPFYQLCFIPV

SMILES | IC50
CC(=O)C1=C(C)N(c2cccc(C(F)(F)F)c2)C(=O)N[C@@H]1c1ccc(C#N)nc1 [BAY-678] | 12 µM

Test system: not listed separately
Assay: Plasma clearance in rat at 0.3 mg/kg, po administered via gavage or 0.84 mg/kg, iv administered via infusion for 0.25 to 2 hrs by LC-MS/MS analysis
Format: ADME, organism-based
Conditions: in vivo

SMILES | CL
CC(=O)C1=C(C)N(c2cccc(C(F)(F)F)c2)C(=O)N[C@@H]1c1ccc(C#N)nc1 [BAY-678] | 33 mL/min/kg

Test system: not listed separately
Assay: Oral bioavailability in rat at 0.3 mg/kg administered via gavage by LC-MS/MS analysis
Format: ADME, organism-based
Conditions: in vivo

SMILES | F
CC(=O)C1=C(C)N(c2cccc(C(F)(F)F)c2)C(=O)N[C@@H]1c1ccc(C#N)nc1 [BAY-678] | 83%

Biological target: T4, Kallikrein-5 (Homo sapiens, UniProt Q9Y337)
T4 sequence (Q9Y337 whole entry): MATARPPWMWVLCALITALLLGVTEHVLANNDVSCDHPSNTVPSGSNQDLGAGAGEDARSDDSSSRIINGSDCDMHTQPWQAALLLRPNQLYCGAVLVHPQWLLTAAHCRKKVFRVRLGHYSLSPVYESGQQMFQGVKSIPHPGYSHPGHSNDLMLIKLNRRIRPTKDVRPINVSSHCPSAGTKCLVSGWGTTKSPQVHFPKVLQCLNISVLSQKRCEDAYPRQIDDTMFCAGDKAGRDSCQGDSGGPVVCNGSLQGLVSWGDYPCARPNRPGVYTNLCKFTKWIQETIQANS
Assay: Inhibition of kallikrein-5 (unknown origin)
Conditions: not given

SMILES | IC50
CC(=O)C1=C(C)N(c2cccc(C(F)(F)F)c2)C(=O)N[C@@H]1c1ccc(C#N)nc1 [BAY-678] | > 30 µM

Biological target: T5, Chymase (Homo sapiens, UniProt P23946)
T5 sequence (P23946 whole entry): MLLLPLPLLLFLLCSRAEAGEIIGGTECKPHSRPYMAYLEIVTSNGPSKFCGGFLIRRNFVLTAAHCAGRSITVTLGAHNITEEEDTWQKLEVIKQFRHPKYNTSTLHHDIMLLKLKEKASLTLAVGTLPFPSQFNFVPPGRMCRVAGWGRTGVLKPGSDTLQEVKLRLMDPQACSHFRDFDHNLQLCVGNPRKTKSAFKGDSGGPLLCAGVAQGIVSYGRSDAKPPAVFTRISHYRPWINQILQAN
Assay: Inhibition of chymase (unknown origin)
Conditions: not given

SMILES | IC50
CC(=O)C1=C(C)N(c2cccc(C(F)(F)F)c2)C(=O)N[C@@H]1c1ccc(C#N)nc1 [BAY-678] | > 30 µM

Biological target: Coagulation factor XI (Homo sapiens, UniProt P03951)
Assay: Inhibition of FXIa (unknown origin)
Conditions: not given

Chain of Coagulation factor XI (P03951 19-387 limits assumed): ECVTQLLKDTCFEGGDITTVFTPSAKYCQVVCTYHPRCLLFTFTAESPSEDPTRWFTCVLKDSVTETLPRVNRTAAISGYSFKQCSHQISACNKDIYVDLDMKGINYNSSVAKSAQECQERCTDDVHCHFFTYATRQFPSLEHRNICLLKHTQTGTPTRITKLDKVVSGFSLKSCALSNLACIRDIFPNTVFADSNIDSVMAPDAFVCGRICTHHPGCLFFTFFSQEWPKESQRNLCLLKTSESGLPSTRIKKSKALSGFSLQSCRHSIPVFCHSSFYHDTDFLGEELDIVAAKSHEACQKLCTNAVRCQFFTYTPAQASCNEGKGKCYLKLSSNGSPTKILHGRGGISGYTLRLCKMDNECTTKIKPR
Chain of Coagulation factor XI (P03951 388-625 limits assumed): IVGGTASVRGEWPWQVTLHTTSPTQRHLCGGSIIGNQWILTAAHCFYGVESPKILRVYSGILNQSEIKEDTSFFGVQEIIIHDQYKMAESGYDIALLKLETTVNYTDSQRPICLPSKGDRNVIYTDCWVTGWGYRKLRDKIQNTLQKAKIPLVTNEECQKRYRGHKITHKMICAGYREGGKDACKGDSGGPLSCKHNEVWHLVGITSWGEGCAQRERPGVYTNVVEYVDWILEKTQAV

SMILES | IC50
CC(=O)C1=C(C)N(c2cccc(C(F)(F)F)c2)C(=O)N[C@@H]1c1ccc(C#N)nc1 [BAY-678] | > 30 µM

Biological target: Kallikrein-7 (Homo sapiens, UniProt P49862)
Assay: Inhibition of kallikrein-7 (unknown origin)
Conditions: not given

Chain of Kallikrein-7 (P49862 whole entry): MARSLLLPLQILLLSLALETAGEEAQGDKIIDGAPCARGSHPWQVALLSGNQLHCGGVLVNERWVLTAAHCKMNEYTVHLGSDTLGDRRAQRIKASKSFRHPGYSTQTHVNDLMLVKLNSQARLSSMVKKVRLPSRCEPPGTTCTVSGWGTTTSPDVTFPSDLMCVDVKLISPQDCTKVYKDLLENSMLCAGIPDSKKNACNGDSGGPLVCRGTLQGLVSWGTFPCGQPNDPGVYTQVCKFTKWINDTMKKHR

SMILES | IC50
CC(=O)C1=C(C)N(c2cccc(C(F)(F)F)c2)C(=O)N[C@@H]1c1ccc(C#N)nc1 [BAY-678] | > 30 µM

Biological target: Dipeptidyl peptidase 4 (Homo sapiens, UniProt P27487)
Assay: Inhibition of DPP4 (unknown origin)
Conditions: not given

Chain of Dipeptidyl peptidase 4 (P27487 whole entry): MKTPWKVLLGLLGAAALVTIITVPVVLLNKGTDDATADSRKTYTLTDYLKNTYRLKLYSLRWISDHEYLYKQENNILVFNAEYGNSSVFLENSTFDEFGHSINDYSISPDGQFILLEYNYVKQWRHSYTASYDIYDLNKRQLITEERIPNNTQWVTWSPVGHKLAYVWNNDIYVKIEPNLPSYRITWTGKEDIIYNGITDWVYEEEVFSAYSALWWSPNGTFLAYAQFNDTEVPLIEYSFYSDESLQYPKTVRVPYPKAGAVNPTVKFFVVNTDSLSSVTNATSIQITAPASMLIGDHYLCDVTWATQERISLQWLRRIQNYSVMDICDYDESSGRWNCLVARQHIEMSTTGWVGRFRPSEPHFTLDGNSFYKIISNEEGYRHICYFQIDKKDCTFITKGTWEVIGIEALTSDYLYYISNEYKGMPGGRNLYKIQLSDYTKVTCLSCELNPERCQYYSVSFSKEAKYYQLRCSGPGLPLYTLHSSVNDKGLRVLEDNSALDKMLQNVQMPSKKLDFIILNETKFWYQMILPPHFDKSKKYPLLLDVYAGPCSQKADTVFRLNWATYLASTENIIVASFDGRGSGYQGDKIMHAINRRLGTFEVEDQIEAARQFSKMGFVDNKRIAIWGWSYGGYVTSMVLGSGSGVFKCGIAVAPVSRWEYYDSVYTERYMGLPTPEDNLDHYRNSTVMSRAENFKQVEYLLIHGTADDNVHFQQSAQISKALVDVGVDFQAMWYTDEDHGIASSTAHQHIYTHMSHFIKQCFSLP

SMILES | IC50
CC(=O)C1=C(C)N(c2cccc(C(F)(F)F)c2)C(=O)N[C@@H]1c1ccc(C#N)nc1 [BAY-678] | > 30 µM

Biological target: Plasminogen (Homo sapiens, UniProt P00747)
Assay: Inhibition of plasmin (unknown origin)
Conditions: not given

Chain of Plasminogen (P00747 97-580 limits assumed): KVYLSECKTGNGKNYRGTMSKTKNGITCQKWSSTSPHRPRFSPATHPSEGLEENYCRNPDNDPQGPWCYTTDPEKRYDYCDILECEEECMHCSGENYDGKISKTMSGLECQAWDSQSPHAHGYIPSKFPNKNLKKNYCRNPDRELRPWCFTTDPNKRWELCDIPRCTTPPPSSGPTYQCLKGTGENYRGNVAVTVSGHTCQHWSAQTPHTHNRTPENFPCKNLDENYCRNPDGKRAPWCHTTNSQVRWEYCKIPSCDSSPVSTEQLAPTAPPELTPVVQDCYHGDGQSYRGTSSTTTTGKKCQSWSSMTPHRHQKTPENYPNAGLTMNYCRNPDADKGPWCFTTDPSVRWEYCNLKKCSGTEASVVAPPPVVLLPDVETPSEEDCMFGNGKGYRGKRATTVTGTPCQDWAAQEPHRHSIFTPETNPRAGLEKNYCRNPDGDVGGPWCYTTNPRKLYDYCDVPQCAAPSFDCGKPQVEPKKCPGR
Chain of Plasminogen (P00747 581-810 limits assumed): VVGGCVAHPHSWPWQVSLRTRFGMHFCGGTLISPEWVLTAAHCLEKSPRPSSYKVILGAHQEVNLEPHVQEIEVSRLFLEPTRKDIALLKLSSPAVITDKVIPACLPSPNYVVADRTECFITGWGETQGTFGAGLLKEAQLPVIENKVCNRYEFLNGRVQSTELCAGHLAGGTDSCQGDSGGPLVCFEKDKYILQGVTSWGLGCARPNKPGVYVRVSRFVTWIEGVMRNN

SMILES | IC50
CC(=O)C1=C(C)N(c2cccc(C(F)(F)F)c2)C(=O)N[C@@H]1c1ccc(C#N)nc1 [BAY-678] | > 30 µM

Biological target: Chymotrypsin (Homo sapiens, UniProt Q99895+P17538+P40313+Q6GPI1)
Assay: Inhibition of chymotrypsin (unknown origin)
Format: protein assay
Conditions: not given

SMILES | IC50
CC(=O)C1=C(C)N(c2cccc(C(F)(F)F)c2)C(=O)N[C@@H]1c1ccc(C#N)nc1 [BAY-678] | > 30 µM

Biological target: T6, Prolyl endopeptidase FAP (Homo sapiens, UniProt Q12884)
T6 sequence (Q12884 whole entry): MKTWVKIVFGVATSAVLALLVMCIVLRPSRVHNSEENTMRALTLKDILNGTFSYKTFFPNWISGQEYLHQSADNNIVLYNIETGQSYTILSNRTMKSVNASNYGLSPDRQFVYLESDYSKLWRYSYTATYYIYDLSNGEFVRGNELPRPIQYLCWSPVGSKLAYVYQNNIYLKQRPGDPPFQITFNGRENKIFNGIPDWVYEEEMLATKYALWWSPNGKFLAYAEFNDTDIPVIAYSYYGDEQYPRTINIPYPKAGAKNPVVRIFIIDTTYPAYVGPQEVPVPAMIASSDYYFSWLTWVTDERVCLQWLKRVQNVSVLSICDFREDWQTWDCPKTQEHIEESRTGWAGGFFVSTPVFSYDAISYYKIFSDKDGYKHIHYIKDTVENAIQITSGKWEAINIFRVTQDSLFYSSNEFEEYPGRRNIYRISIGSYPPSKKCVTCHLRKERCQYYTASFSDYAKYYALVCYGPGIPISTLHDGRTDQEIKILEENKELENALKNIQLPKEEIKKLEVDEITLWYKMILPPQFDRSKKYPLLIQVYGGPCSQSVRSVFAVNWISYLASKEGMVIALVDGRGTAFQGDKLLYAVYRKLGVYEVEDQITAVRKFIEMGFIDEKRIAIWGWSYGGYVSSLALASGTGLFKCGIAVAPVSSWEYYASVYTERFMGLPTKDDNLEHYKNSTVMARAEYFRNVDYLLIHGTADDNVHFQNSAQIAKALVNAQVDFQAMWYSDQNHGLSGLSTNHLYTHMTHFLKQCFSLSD
Assay: Inhibition of FAP (unknown origin)
Conditions: not given

SMILES | IC50
CC(=O)C1=C(C)N(c2cccc(C(F)(F)F)c2)C(=O)N[C@@H]1c1ccc(C#N)nc1 [BAY-678] | > 30 µM
